Assay results reported in PMC7684530 (European Journal of Medicinal Chemistry, 2020).
“Also recorded” adds a separate entry of the source.

Experiments:
PqsR [1] = target: T1, PqsR (Pseudomonas aeruginosa, UniProt Q9I4X0); test: 10 μM spot test in the PAO1-L mCTX:PpqsA-lux bioreporter; format: cell-based, Pseudomonas aeruginosa PAO1-L; conditions: 10 μM ligand concentration
T1 sequence (Q9I4X0 1-332): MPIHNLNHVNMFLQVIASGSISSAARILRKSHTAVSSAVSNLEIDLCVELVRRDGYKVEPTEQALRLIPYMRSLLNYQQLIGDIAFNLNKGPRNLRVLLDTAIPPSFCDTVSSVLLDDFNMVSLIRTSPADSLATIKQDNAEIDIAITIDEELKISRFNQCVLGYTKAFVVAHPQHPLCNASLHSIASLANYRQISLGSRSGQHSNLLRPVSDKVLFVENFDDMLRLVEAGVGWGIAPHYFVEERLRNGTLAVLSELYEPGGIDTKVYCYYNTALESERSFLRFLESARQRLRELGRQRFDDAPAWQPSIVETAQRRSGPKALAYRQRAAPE
How it was run: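 Single-concentration screen of the PAO1-L mCTX:PpqsA-lux strain in LB. The reporter was grown overnight at 37 °C to OD600 2.0–3.0 and diluted to OD600 0.02. A 20 μM compound solution in LB was mixed 1:1 with the cells (final 10 μM) in at least three wells. OD600 and luminescence were read every 30 min at 37 °C over 24 h. Activity (luminescence/OD600) was taken at the luminescence peak and compared with the DMSO control.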

PqsR [2] = target: T1, PqsR; test: PqsR bioreporter assay; format: cell-based, Pseudomonas aeruginosa PAO1-L; conditions: for activity: read-out: IC50 value in PAO1-L
How it was run: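 Dose-response of the PAO1-L mCTX:PpqsA-lux reporter. Ten compound concentrations in LB came from two tenfold dilution series and were mixed 1:1 with PAO1-L diluted to OD600 0.02, giving final 31.6 μM to 1 nM, in triplicate. The plate was kinetically read at 37 °C over 24 h for OD600 and luminescence every 30 min. Values were taken at the luminescence peak (8–9 h), and log concentration was plotted against RLU/OD600.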

[3] = system: A549 lung epithelial cells; test: Cytotoxicity; format: cell-based, human; conditions: 0.1 to 100 μM, 16 h
[4] = Solubility in the cytotoxicity test buffer; format: physicochemical; conditions: this concentration = 100 μM

Structure (SMILES) | activity when screened at 10 μM (in words) (PqsR [1]) | activity (PqsR [2]) | also measured
CC(C)c1noc(Cn2cnc3ccc(Cl)cc3c2=O)n1 [Compound 7] | inactive; also recorded: inactivity | – | –
Cc1nc(Cn2cnc3ccc(Cl)cc3c2=O)cs1 [Compound 8, 6-Chloro-3-((2-methylthiazol-4-yl)methyl)quinazolin-4(3H)-one] | – | > 50% | –
O=c1c2cc(Cl)ccc2ncn1Cc1csc(C(F)(F)F)n1 [Compound 9, 6-Chloro-3-((2-(trifluoromethyl)thiazol-4-yl)methyl)quinazolin-4(3H)-one] | – | > 50% | –
CCc1nc(Cn2cnc3ccc(Cl)cc3c2=O)cs1 [Compound 10, 6-Chloro-3-((2-ethylthiazol-4-yl)methyl)quinazolin-4(3H)-one] | – | > 50% | –
N#CCc1nc(Cn2cnc3ccc(Cl)cc3c2=O)cs1 [Compound 11, 2-(4-((6-Chloro-4-oxoquinazolin-3(4H)-yl)methyl)thiazol-2-yl)acetonitrile] | – | > 50% | –
CC(C)(C)c1nc(Cn2cnc3ccc(Cl)cc3c2=O)cs1 [Compound 12, 3-((2-(Tert-butyl)thiazol-4-yl)methyl)-6-chloroquinazolin-4(3H)-one] | – | – | activity in PAO1-L compared with 32 (PqsR [2]; ratio of IC50 values, strain PAO1-L): seven-fold stronger activity
CCCCCc1nc(Cn2cnc3ccc(Cl)cc3c2=O)cs1 [Compound 18, 6-Chloro-3-((2-pentylthiazol-4-yl)methyl)quinazolin-4(3H)-one] | – | – | cytotoxic concentration (no significant toxicity up to; LD50 not reached) [3]: > 100 µM; solubility in the test buffer [4]: neither compound was fully soluble above this concentration
CCCCCCc1nc(Cn2cnc3ccc(Cl)cc3c2=O)cs1 [Compound 19, 6-Chloro-3-((2-hexylthiazol-4-yl)methyl)quinazolin-4(3H)-one] | – | – | cytotoxic concentration (no significant toxicity up to; LD50 not reached) [3]: > 100 µM; solubility in the test buffer [4]: neither compound was fully soluble above this concentration
O=c1c2cc(Cl)ccc2ncn1Cc1csc(-c2ccc([N+](=O)[O-])cc2)n1 [Compound 23, 6-Chloro-3-((2-(4-nitrophenyl)thiazol-4-yl)methyl)quinazolin-4(3H)-one] | inactive | > 50% | –
COCCNc1nc(Cn2cnc3ccc(Cl)cc3c2=O)cs1 [Compound 24, 6-Chloro-3-((2-((2-methoxyethyl)amino)thiazol-4-yl)methyl)quinazolin-4(3H)-one] | no inhibition | > 50% | –
NC(N)=Nc1nc(Cn2cnc3ccc(Cl)cc3c2=O)cs1 [Compound 26, 2-(4-((6-Chloro-4-oxoquinazolin-3(4H)-yl)methyl)thiazol-2-yl)guanidine] | inactive | > 50% | –
CC1CCN(c2ncc(Cn3cnc4ccc(Cl)cc4c3=O)s2)CC1 [Compound 27, 6-Chloro-3-((2-(4-methylpiperidin-1-yl)thiazol-5-yl)methyl)quinazolin-4-(3H)-one] | – | > 50% | –
O=c1c2cc(Cl)ccc2ncn1Cc1cnc(NC2CCCCC2)s1 [Compound 28, 6-Chloro-3-((2-(cyclohexylamino)thiazol-5-yl)methyl)quinazolin-4-(3H)-one] | – | > 50% | –
CN(CCO)c1ncc(Cn2cnc3ccc(Cl)cc3c2=O)s1 [Compound 29, 6-Chloro-3-((2-(2-hydroxyethyl(methyl)amino)thiazol-5-yl)methyl)quinazolin-4-(3H)-one] | – | > 50% | –
CCCCNc1ncc(Cn2cnc3ccc(Cl)cc3c2=O)s1 [Compound 30, 3-((2-(Butylamino)thiazol-5-yl)methyl)-6-chloroquinazolin-4(3H)-one] | – | > 50% | –
COCCNc1ncc(Cn2cnc3ccc(Cl)cc3c2=O)s1 [Compound 31, 6-Chloro-3-((2-((2-methoxyethyl)amino)thiazol-5-yl)methyl)quinazolin-4-(3H)-one] | – | > 50% | –
CCCCCc1nc(Cn2cnc3cc(Cl)ccc3c2=O)cs1 [Compound 33, 7-Chloro-3-((2-pentylthiazol-4-yl)methyl)quinazolin-4(3H)-one] | inactive | > 50% | –
O=c1c2cc(Cl)ccc2ncn1Cc1cnc(Cl)s1 [Compound 34, 6-Chloro-3-((2-chlorothiazol-5-yl)methyl)quinazolin-4(3H)-one] | – | > 50% | –
CC(C)c1ncc(Cn2cnc3ccc(Cl)cc3c2=O)s1 [Compound 35, 6-Chloro-3-((2-isopropylthiazol-5-yl)methyl)quinazolin-4(3H)-one] | inactive; also recorded: inactivity | > 50% | –
